Assay outcomes (PubChem)
Ec RNAP inh – inhibitors of Escherichia coli RNA polymerase; P0A8V2; E. coli RNA polymerase, fluorescence transcription assay; inhibition, %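 (tested at 10 µM)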; 62,000 tested, 0.2% active; in the data active means inhibition above about 20%;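 further: 0% = enzyme without compound and 100% = no enzyme blank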
Target sequence (P0A8V2 whole entry, looked up): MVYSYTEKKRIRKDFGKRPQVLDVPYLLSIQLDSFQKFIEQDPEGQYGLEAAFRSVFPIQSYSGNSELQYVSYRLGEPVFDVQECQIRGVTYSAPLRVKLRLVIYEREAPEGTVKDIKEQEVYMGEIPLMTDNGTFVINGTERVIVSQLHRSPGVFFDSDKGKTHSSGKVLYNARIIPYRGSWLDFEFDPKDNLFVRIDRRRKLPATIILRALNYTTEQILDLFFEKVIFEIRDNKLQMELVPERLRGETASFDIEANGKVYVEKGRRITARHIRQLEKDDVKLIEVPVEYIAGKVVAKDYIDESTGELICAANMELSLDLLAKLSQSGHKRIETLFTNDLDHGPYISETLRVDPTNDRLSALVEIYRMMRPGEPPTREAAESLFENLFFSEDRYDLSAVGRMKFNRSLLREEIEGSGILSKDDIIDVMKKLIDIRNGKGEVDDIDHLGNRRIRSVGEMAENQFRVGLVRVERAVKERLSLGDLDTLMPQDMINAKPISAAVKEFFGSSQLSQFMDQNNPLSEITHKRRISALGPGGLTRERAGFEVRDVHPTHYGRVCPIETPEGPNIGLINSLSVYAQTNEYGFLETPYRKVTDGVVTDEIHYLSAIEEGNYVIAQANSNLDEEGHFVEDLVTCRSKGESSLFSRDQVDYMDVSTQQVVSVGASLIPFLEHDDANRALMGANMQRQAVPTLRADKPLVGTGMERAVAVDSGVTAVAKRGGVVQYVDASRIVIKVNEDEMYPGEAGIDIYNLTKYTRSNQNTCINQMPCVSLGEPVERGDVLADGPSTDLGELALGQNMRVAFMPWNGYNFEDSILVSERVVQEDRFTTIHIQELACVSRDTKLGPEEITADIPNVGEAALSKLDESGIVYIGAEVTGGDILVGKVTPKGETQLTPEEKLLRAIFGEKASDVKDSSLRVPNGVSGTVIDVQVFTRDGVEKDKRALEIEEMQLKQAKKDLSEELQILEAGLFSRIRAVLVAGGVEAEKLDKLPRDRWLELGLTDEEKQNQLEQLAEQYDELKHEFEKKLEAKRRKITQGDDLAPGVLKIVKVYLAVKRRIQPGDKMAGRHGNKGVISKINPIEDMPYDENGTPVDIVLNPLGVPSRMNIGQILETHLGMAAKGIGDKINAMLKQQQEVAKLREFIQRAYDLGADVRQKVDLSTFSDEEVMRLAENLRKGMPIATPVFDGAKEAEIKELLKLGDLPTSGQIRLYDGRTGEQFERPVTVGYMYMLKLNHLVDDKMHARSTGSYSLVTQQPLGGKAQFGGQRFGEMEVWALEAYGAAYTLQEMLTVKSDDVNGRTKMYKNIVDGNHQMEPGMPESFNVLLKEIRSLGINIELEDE
E coli WT exp – blocks growth of wild type E. coli BW25113; OD600 absorbance; growth inhibition, % at 100 µM; 98,000 tested, 0.15% active;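 active means growth inhibition above about 50% at one test dose, limit read from the data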;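 further: growth measured after 20 h incubation at 37 °C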
tolC growth inh – growth inhibitors of E. coli BW25113 tolC mutant; OD615; growth inhibition, % at 10 µM (by protocol); 65,000 tested, 2.2% active; AID 573;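 active means growth inhibition at or above a cutoff equal to the mean over every tested compound plus 3 SD, cut at about 60% in these data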;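 further: growth measured after 20 h incubation at 37 °C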
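Test system: tolC-deleted E. coli BW25113; medium: LB with kanamycin 50 µg/mL; compound: single-point testing at 10 µM; incubation: 20 h compound exposure of bacteria at 37 °C; signal: OD at 615 nm; evaluation: growth inhibition in percent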
AP complement – orthogonal test for alternative complement pathway inhibitors. Human serum alternative complement pathway, LPS-coated ELISA, C3 deposition; tested in compound mixtures. inhibition, % at 5 µM. 62,000 tested, 0.08% active;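 active means inhibition above 30% in each of the two pooled mixtures holding the compound, so the lower value exceeds 30%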;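 further: 0% = serum in Mg-EGTA without compound and 100% = EDTA serum blank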
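Assay system: Human serum alternative complement pathway, C3 deposition on LPS-coated wells | Incubation: 1 h serum-compound exposure at 37 °C | Doses: 5 µM per compound in ten-compound mixtures | Read-out: Percent inhibition | Technique: ELISA with HRP anti-human C3 antibody, TMB substrate, absorbance 450 nm | Replication: Two pool placements per compound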
HePTP inh – blocks human HePTP tyrosine phosphatase. recombinant HePTP phosphatase activity, OD absorbance. inhibition, % at 20 µM. 110,000 tested, 0.64% active. AID 521; in the data active means inhibition above about 50%;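 further: plate controls were vehicle for no effect and reference inhibitor for full effect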
MMP13 inh – MMP13 (human) collagenase inhibition; P45452; MMP-13 fTHP FRET cleavage, Mca fluorescence; inhibition, % at 4 µM; 65,000 tested, 0.07% active;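 active means inhibition above the mean of compound-free control plate wells plus 3 SD, cut at about 14% in these data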;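 further: 0% = DMSO wells and 100% = wells with reference MMP-13 inhibitor after basal subtraction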
* marks the source's active call; other numbers are inactive results; . = no result given. The full list was thinned out, with hits kept by preference.

SMILES | Ec RNAP inh | E coli WT exp | tolC growth inh | AP complement | HePTP inh | MMP13 inh
COC(=O)c1cccc(-c2ccc(/C=C3\C(=O)N(c4cccc(C(=O)O)c4)N=C3C)o2)c1 | . | . | . | . | 101.9* | .
CC1=C(C(=O)Nc2ccc(Cl)cc2)C(c2ccccc2Br)NC(=O)N1 (stereo unspecified) | . | . | . | . | 8.5 | .
Cc1cc(NC(=O)COC(=O)C(Nc2ccc(C(F)(F)F)cc2Cl)C(C)C)no1 (stereo unspecified) | 2.7 | 1.0 | 91.0* | -1.8 | 0.1 | 7.4
COc1cc2cc(C(c3nnnn3C3CCCCC3)N(C)C3CCCCC3)c(=O)[nH]c2cc1OC (stereo unspecified) | 2.6 | -8.0 | 74.5* | -6.9 | 0.9 | -31.6
Nc1nc(-c2ccccc2)cc(N2CCOCC2)n1 | . | . | . | . | 105.5* | .
CC(OC(=O)c1ccccc1NCc1ccco1)C(=O)Nc1ncc(Cl)cc1Cl (stereo unspecified) | -2.3 | -1.0 | 61.2* | -2.2 | -3.2 | -130.5
COc1nnc(-c2ccc(N3CCCCC3)c(N)c2)c2ccccc12 | . | . | 62.7* | . | . | 2.0
CCOC(=O)C1=C(C)N=c2s/c(=C\c3ccc4c(c3)OCO4)c(=O)n2C1c1ccc(OC(C)=O)cc1 (stereo unspecified) | . | . | . | . | 2.3 | .
CCOc1cc(/C=C(/C#N)c2nc3ccccc3[nH]2)ccc1OCc1ccc(C(=O)O)o1 | . | -2.0 | . | . | . | .
Cc1onc(-c2ccccc2Cl)c1C(=O)N1C(C)CCCC1C (stereo unspecified) | . | . | . | . | -1.3 | .
O=C1c2ccc(S(=O)(=O)c3ccc4c(c3)C(=O)N(c3nccs3)C4=O)cc2C(=O)N1c1nccs1 | . | . | . | . | 1.2 | .
Cc1ccc(C(=O)NCCn2cc(SCC(=O)Nc3cc(C)on3)c3ccccc32)cc1 | 2.7 | -17.0 | 18.7 | 32.4* | 4.1 | -0.3
CCOC(=O)c1cnc(-n2cc(C)cn2)nc1Nc1ccccc1OCC | 5.8 | 3.0 | 67.8* | 11.1 | 4.8 | 6.7
CC(C)COC(=O)NCCCOC(=O)Nc1ccccc1 | 7.2 | 1.0 | 8.0 | -7.7 | -8.4 | 4.0
Cc1cc(Cl)ccc1OCCCC(=O)N1CCCCC1 | . | -5.0 | . | . | . | .
O=C1CS/C(=N/S(=O)(=O)c2ccccc2)N1 | . | . | . | . | 3.8 | .
COc1ccc(-c2nc3oc4cc(OC)ccc4c(=O)c3c(=O)n2Cc2ccco2)cc1 | . | -14.0 | 94.7* | 8.3 | 6.1 | -6.1
Cc1cc([N+](=O)[O-])ccc1-c1ccc(C(=O)Nc2ccc3oc(-c4ccccc4)nc3c2)o1 | . | . | . | . | 6.0 | .
CCCNC(=O)c1c(-c2ccccc2)noc1C | . | . | . | . | -1.4 | .
O=C(Nc1cccc2ccccc12)C1C2C3CCC(C3)C12 (stereo unspecified) | . | . | . | . | 10.9 | .
C=C(C)COc1ccc(-c2nc(N)ncc2-c2ccc(OC)cc2)c(O)c1 | 3.1 | -29.0 | 85.6* | 11.5 | 4.0 | 0.2
Cc1ccc(N2C(=O)c3ccccc3NC2c2ccccc2F)cc1 (stereo unspecified) | . | . | . | . | 0.5 | .
O=C(Nc1ccc(Cl)c(C(F)(F)F)c1)c1ccco1 | -1.9 | 30.0 | 98.3* | 4.1 | 4.9 | 6.2
O=C(O)CCCCCN1C(=O)C2C3c4ccccc4C(c4ccccc43)C2C1=O (stereo unspecified) | . | . | . | . | -10.5 | .
Nc1n[nH]c(N)c1N=Nc1ccccc1F | . | . | . | . | 102.7* | .
SMILES | Ec RNAP inh | E coli WT exp | tolC growth inh | AP complement | HePTP inh | MMP13 inh
Cc1cc(C)c(NS(=O)(=O)c2cccc([N+](=O)[O-])c2)c(C)c1 | . | . | . | . | 0.0 | .
CCc1ccc(O)c(N=Cc2ccccc2O)c1 | 27.4* | 0.0 | -6.2 | 18.8 | 5.0 | 2.5
CC(C)COC(=O)NCCOC(=O)Nc1cccc(Cl)c1 | 10.2 | 25.0 | 89.0* | -0.7 | 5.9 | 0.1
O=C(CSc1n[nH]c(-c2ccco2)n1)N1c2ccccc2Sc2ccccc21 | -7.2 | 0.0 | 73.2* | -9.3 | -6.7 | 0.8
Cc1onc(-c2ccccc2)c1C(=O)NCC(C)C | . | . | . | . | 103.3* | .
C=C(C)COc1ccc(-c2ncncc2Oc2ccc(OC)cc2)c(O)c1 | 4.7 | 0.0 | 65.8* | 15.0 | 2.6 | -0.2
CCCOC(=O)c1c(-c2ccc(OC)c(OC)c2)csc1N | . | . | . | . | 104.0* | .
O=C1c2ccc(-c3nc4ccccc4c(=O)o3)cc2C(=O)N1c1ccc([N+](=O)[O-])cc1 | . | . | . | . | 4.4 | .
